# The source made the active and inactive calls. The rule behind the calls is not given here.
# Assays:
# [1] = Cytotoxicity against human TZM-bl cells by Cell Titer Blue cell viability assay; type: cell-based
# Method in brief: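 Viability of TZM-bl reporter cells was measured by Cell Titer Blue at the same compound concentration used in the HIV-1 infectivity assay (3 μM).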
# TZM-bl = test: Inhibition of HIV protein Nef in TZM-bl cells assessed decrease in HIV infectivity at 3 uM after 48 hrs by TZM-bl HIV infectivity assay; type: cell-based; settings: Human immunodeficiency virus
# Method in brief: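 TZM-bl reporter cells (HIV-1 LTR-driven luciferase) received compound at 3 μM and were then infected with wild-type HIV-1 NL4-3. Luciferase was read 48 h later. Signal from cells infected with Nef-defective HIV was subtracted, and values are mean percent of untreated-cell control ± SEM.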
Compound,Activity [1],Nef inhibition activity call (active/inactive) (TZM-bl)
NC(=S)n1nc(-c2ccc([N+](=O)[O-])cc2)c(/N=N/c2ccc(F)cc2)c1O,Non-toxic,–
Oc1[nH]nc(-c2ccc(F)cc2)c1/N=N/c1cncc(Cl)c1,Non-toxic,inactive
COc1ccccc1/N=N/c1c(-c2ccc([N+](=O)[O-])cc2)nn(C(N)=S)c1O,Non-toxic,inactive
COc1ccc(-c2nn(C(N)=S)c(O)c2/N=N/c2cccc(Cl)c2)cc1,Non-toxic,inactive
NC(=O)n1nc(-c2ccc([N+](=O)[O-])cc2)c(/N=N/c2cccc(Cl)c2)c1O,Non-toxic,inactive
NC(=S)n1nc(-c2ccc(C(F)(F)F)cc2)c(/N=N/c2cccc(Cl)c2)c1O,Non-toxic,Active
NC(=O)n1nc(-c2ccc([N+](=O)[O-])cc2)c(/N=N/c2ccc(Cl)cc2)c1O,Non-toxic,–
NC(=S)n1nc(-c2ccc([N+](=O)[O-])cc2)c(/N=N/c2cccnc2)c1O,Non-toxic,Active
NC(=O)n1nc(-c2ccc([N+](=O)[O-])cc2)c(/N=N/c2cncc(Cl)c2)c1O,Non-toxic,–
NC(=O)n1nc(-c2ccc(F)cc2)c(/N=N/c2cccc(Cl)c2)c1O,Non-toxic,Active
NC(=O)n1nc(-c2ccc(F)cc2)c(/N=N/c2cncc(Cl)c2)c1O,Non-toxic,–
COc1cccc(/N=N/c2c(-c3ccc([N+](=O)[O-])cc3)nn(C(N)=S)c2O)c1,Non-toxic,inactive
Oc1[nH]nc(-c2ccc(F)cc2)c1/N=N/c1cccnc1,Non-toxic,–
NC(=S)n1nc(-c2ccc([N+](=O)[O-])cc2)c(/N=N/c2ccccc2Cl)c1O,Non-toxic,inactive
NC(=S)n1nc(-c2ccc([N+](=O)[O-])cc2)c(/N=N/c2ccccc2F)c1O,Non-toxic,–
NC(=O)n1nc(-c2ccc([N+](=O)[O-])cc2)c(/N=N/c2cccnc2)c1O,Non-toxic,–
NC(=S)n1nc(-c2ccc([N+](=O)[O-])cc2)c(/N=N/c2cccc(F)c2)c1O,Non-toxic,–
NC(=S)n1nc(-c2ccccc2)c(/N=N/c2cccc(Cl)c2)c1O,Non-toxic,inactive
COc1ccc(/N=N/c2c(-c3ccc([N+](=O)[O-])cc3)n[nH]c2O)cc1,Non-toxic,Active
NC(=S)n1nc(-c2ccc([N+](=O)[O-])cc2)c(/N=N/c2cncc(Cl)c2)c1O,Non-toxic,Active
NC(=S)n1nc(-c2ccc([N+](=O)[O-])cc2)c(/N=N/c2ccc(Cl)cc2)c1O,Non-toxic,Active
NC(=S)n1nc(-c2ccc([N+](=O)[O-])cc2)c(/N=N/c2cccc(Cl)c2)c1O,Non-toxic,–
NC(=O)n1nc(-c2ccc(F)cc2)c(/N=N/c2cccnc2)c1O,Non-toxic,–
Oc1[nH]nc(-c2ccccc2)c1/N=N/c1ccccc1,Non-toxic,inactive
